Measurements as given in ChEMBL document CHEMBL4130343, “Design, synthesis, and evaluation of benzofuran derivatives as novel anti-pancreatic carcinoma agents via interfering the hypoxia environment by targeting HIF-1α pathway” (Eur J Med Chem, 2017).
Calls of active or inactive are those of the source. No cut-off for these calls is given here.

Experiments:
PANC-1 [1] = assay: Induction of apoptosis in human PANC1 cells assessed as late apoptotic cells at 0.1 uM after 24 hrs by annexin V/propidium iodide staining-based flow cytometric method (reference value: 2.65%); assay type: functional
Mus musculus = assay: Toxicity in nude mouse xenografted with human PANC1 cells assessed as effect on body weight at 15 to 60 mg/kg, ip administered every 2 days for 21 days measured during compound dosing; assay type: organism-based; settings: in vivo
Procedure, shortened: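 Female nude mice were implanted s.c. in the right flank with 1×10^7 PANC-1 cells. After 4 weeks, mice with tumours averaging 100 mm³ were randomized into five groups. They were dosed i.p. at 15, 30 or 60 mg/kg every two days for 21 days and monitored for toxicity, tumour growth and body weight.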

PANC-1 [2] = assay: Induction of apoptosis in human PANC1 assessed as increase in cleaved caspase-3 levels at 0.1 to 1 uM after 24 hrs by Western blot method; assay type: functional, cell-based
Procedure, shortened: (§1)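 PANC-1 cells were treated with graded compound concentrations for 24 h, then lysed. Proteins were separated by SDS-PAGE and blotted to PVDF. Blots were probed for PARP, cleaved PARP, caspase-3, cleaved caspase-3, caspase-9 and cleaved caspase-9, with GAPDH as loading control, and read by infrared imaging. Bands were quantified by densitometry as ratios normalized to GAPDH.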

PANC-1 [3] = assay: Induction of apoptosis in human PANC1 cells assessed as early apoptotic cells at 2 uM after 24 hrs by annexin V/propidium iodide staining-based flow cytometric method (reference value: 7.25%); assay type: functional
A549 = assay: Antiproliferative activity against human A549 cells after 48 hrs by MTT assay; assay type: functional, cell-based; settings: A549, 48 h
Procedure, shortened: (§2)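 Cells were seeded at 5×10^5 cells/mL overnight and exposed to graded compound concentrations for 48 h. MTT (5 mg/mL stock) was added for 4 h at 37 °C, and formazan was dissolved in DMSO. Absorbance was read at 570 nm. IC₅₀ was fitted from the curves; values are mean ± SD, n = 3.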

BXPC-3 = assay: Antiproliferative activity against human BxPC3 cells after 48 hrs by MTT assay; assay type: functional, cell-based; settings: BXPC-3, 48 h; procedure, shortened: as §2
HCT-116 = assay: Antiproliferative activity against human HCT116 cells after 48 hrs by MTT assay; assay type: functional, cell-based; settings: HCT-116, 48 h; procedure, shortened: as §2
PANC-1 [4] = assay: Induction of apoptosis in human PANC1 cells assessed as late apoptotic cells at 1 uM after 24 hrs by annexin V/propidium iodide staining-based flow cytometric method (reference value: 2.65%); assay type: functional
PANC-1 [5] = assay: Induction of apoptosis in human PANC1 assessed as decrease in caspase-9 levels at 0.1 to 1 uM after 24 hrs by Western blot method; assay type: functional, cell-based; procedure, shortened: as §1
PANC-1 [6] = assay: Induction of apoptosis in human PANC1 assessed as decrease in caspase-3 levels at 0.1 to 1 uM after 24 hrs by Western blot method; assay type: functional, cell-based; procedure, shortened: as §1
[7] = Cmax in rat at 10 mg/kg, ip after 0.083 to 24 hrs by LC-MS/MS method; assay type: ADME, organism-based; parameters: dose 10 mg/kg, route intraperitoneal; settings: in vivo
[8] = Bioavailability in rat at 10 mg/kg, ip after 0.083 to 24 hrs by LC-MS/MS method; assay type: ADME, organism-based; settings: in vivo
PANC-1 [9] = assay: Induction of apoptosis in human PANC1 assessed as increase in cleaved PARP levels at 0.1 to 1 uM after 24 hrs by Western blot method; assay type: functional, cell-based; procedure, shortened: as §1
PANC-1 [10] = assay: Induction of apoptosis in human PANC1 cells assessed as early apoptotic cells at 1 uM after 24 hrs by annexin V/propidium iodide staining-based flow cytometric method (reference value: 7.25%); assay type: functional
[11] = Plasma concentration in rat at 10 mg/kg, ip after 36 hrs by LC-MS/MS method; assay type: ADME, organism-based
Procedure, shortened: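 Rats, n = 6 per group, each given a single 10 mg/kg dose. Blood was collected into heparinized tubes and centrifuged at 4 °C and 8000 rpm for 5 min. Plasma was analysed by LC–MS/MS.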

HUVEC [12] = assay: Antiangiogenic activity in HUVEC assessed as inhibition of tube formation under hypoxia condition at 0.625 to 2.5 uM after 6 hrs by inverted microscopic method; settings: Homo sapiens
PANC-1 [13] = assay: Anticlonogenic activity against human PANC1 cells after 2 weeks by crystal violet staining-based assay; assay type: functional, cell-based
Procedure, shortened: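 PANC-1 cells were seeded at 100 cells/well overnight, then exposed to graded compound concentrations for 14 days with medium changed every three days. Colonies were fixed in 10% ethanol for 10 min and stained with 0.5% crystal violet in 25% ethanol for 10 min. Plates were dried and scanned.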

[14] = molecular target: Hypoxia-inducible factor 1-alpha (Homo sapiens) (UniProt Q16665); assay: Inhibition of HIF-1alpha (unknown origin) expressed in HEK293 cells under hypoxia condition after 24 hrs by luciferase reporter gene assay; assay type: cell-based
Procedure, shortened: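 HEK293 cells were co-transfected with HRE-luciferase and pRL-SV40 plasmids for 6 h. Cells were then treated with compound under hypoxia (1% O₂, 94% N₂, 5% CO₂, 37 °C) for 24 h. Activity was read by dual-luciferase assay on a luminometer.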

[15] = AUC (0 to t) in rat at 10 mg/kg, ip after 0.083 to 24 hrs by LC-MS/MS method; assay type: ADME, organism-based; parameters: dose 10 mg/kg, time 0.083-24 hr, route intraperitoneal; settings: in vivo
[16] = Half life in rat at 10 mg/kg, iv after 0.083 to 24 hrs by LC-MS/MS method; assay type: ADME, organism-based; settings: in vivo
PANC-1 [17] = assay: Induction of apoptosis in human PANC1 cells after 24 hrs by annexin V/propidium iodide staining-based flow cytometric method; assay type: functional, cell-based
HUVEC [18] = assay: Antimigratory activity against HUVEC at 1 uM by wound-healing assay; assay type: functional, cell-based; settings: Homo sapiens, TDE = time-dependent effect
Procedure, shortened: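 HUVEC monolayers at 90% confluence were switched to serum-free medium and scratched with a pipette tip. Compound was added under hypoxia (1% O₂, 94% N₂, 5% CO₂, 37 °C) in the presence of PANC-1 conditioned medium. Wound closure was imaged by inverted-phase microscope at 12 h and 24 h.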

PANC-1 [19] = assay: Induction of apoptosis in human PANC1 assessed as increase in cleaved caspase-9 levels at 0.1 to 1 uM after 24 hrs by Western blot method; assay type: functional, cell-based; procedure, shortened: as §1
PANC-1 [20] = assay: Antiproliferative activity against human PANC1 cells after 48 hrs by MTT assay; assay type: functional, cell-based; settings: PANC-1, 48 h; procedure, shortened: as §2
[21] = Cmax in rat at 10 mg/kg, po after 0.083 to 24 hrs by LC-MS/MS method; assay type: ADME, organism-based; parameters: dose 10 mg/kg, route oral; settings: in vivo
[22] = AUC (0 to t) in rat at 10 mg/kg, po after 0.083 to 24 hrs by LC-MS/MS method; assay type: ADME, organism-based; parameters: dose 10 mg/kg, time upper 24 hr, time lower 0.083 hr, route oral; settings: in vivo
[23] = AUC (0 to t) in rat at 10 mg/kg, iv after 0.083 to 24 hrs by LC-MS/MS method; assay type: ADME, organism-based; parameters: time upper 24 hr, time lower 0.083 hr, dose 10 mg/kg, route intravenous; settings: in vivo
[24] = Oral bioavailability in rat at 10 mg/kg after 0.083 to 24 hrs by LC-MS/MS method; assay type: ADME, organism-based; settings: in vivo

Hypoxia-inducible factor 1-alpha (Homo sapiens), sequence (Q16665 whole entry, looked up): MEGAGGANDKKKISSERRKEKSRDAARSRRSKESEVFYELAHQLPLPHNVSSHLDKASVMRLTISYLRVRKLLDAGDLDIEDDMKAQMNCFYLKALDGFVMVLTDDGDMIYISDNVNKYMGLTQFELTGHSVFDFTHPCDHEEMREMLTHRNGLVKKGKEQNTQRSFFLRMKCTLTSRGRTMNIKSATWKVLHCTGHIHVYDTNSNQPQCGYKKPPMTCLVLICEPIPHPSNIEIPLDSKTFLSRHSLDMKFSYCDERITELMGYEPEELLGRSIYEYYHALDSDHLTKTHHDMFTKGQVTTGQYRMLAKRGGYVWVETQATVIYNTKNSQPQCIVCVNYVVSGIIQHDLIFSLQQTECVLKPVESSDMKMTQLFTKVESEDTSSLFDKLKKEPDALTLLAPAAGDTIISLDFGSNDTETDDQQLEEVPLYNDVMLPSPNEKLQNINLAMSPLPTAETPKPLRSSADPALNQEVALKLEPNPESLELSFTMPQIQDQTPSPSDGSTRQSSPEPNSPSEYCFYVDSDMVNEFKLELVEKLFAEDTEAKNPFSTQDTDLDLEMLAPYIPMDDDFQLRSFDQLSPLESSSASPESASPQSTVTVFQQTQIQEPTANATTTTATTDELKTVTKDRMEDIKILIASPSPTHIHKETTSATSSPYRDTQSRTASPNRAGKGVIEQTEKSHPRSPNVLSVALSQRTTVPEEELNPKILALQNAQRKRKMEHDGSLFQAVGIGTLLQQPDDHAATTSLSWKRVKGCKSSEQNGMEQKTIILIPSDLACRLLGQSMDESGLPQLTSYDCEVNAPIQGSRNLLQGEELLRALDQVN

For `Cc1c(C(=O)NC2CCN(C)CC2)oc2ccc(N(Cc3ccc(Br)cc3)S(=O)(=O)c3ccc(Br)cc3)cc12`, the Activity (PANC-1 [1]) was 9.3%, the Activity (Mus musculus) was “Non-Toxic” and the Activity (PANC-1 [2]) was “Active”. The Activity (PANC-1 [3]) was 3.7%, the IC50 (A549) was 2.68 µM and the IC50 (BXPC-3) was 0.65 µM. The IC50 (HCT-116) was 1.81 µM, the Activity (PANC-1 [4]) was 45.6% and the Activity (PANC-1 [5]) was “Active”. For the same compound, the Activity (PANC-1 [6]) was “Active”, the Cmax [7] was 549 ng/mL and the bioavailability [8] was 86.1%. The Activity (PANC-1 [9]) was “Active”, the Activity (PANC-1 [10]) was 3.55% and the concentration at 36 h [11] was > 10 ng/mL. The inhibition (HUVEC [12]) was “Active”, the Activity (PANC-1 [13]) was “Dose-dependent effect” and the inhibition [14] was “Dose-dependent effect”. For the same compound, the AUC(0-t) [15] was 6220 ng·h/mL, the half-life [16] was 7.68 h and the Activity (PANC-1 [17]) was “Dose-dependent effect”. For the same compound, the inhibition (HUVEC [18]) was “Tde”, the Activity (PANC-1 [19]) was “Active” and the IC50 (PANC-1 [20]) was 1.07 µM. It also gave a Cmax [21] of 80.6 ng/mL, an AUC(0-t) [22] of 1080 ng·h/mL and an AUC(0-t) [23] of 7220 ng·h/mL. The bioavailability [24] was 15%.
